Laboratory results published in PubChem BioAssay AID588826 (Broad Institute, 2011).
Where “and” joins values, the source holds several entries; their conditions need not be identical. Equal values may be shown once. Calls of active or inactive are those of the source.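 How the source made its calls: active means compounds cutting cell viability whose fitted half-maximal concentration is at most twice the top tested dose; inconclusive means flat loss between 30% and 70%, or poor curve fit; inactive means opposite effect, flat within 30%, or weaker potency.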

tested on: not listed separately; experiment: cytotoxicity in ldlA[mSR-BI] CHO cells, dose response, cytotoxicity control for SR-BI HDL uptake inhibitor project, cell-based, CellTiter-Glo luminescence, 24 h, dry powder, set 3 (AID 588826); settings: ldlA[mSR-BI] CHO cells viability, CellTiter-Glo ATP, 24 h; at 11 µM (top of the series)
Summary of the method: (§1)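 Assay system: ldlA[mSR-BI] cells; Buffer or medium: Ham's F12 growth medium with 10% FCS; Signal: ATP luminescence, CellTiter-Glo; Times: 24 h compound exposure at 37 °C, read 10 min after reagent; Read-out basis: cell viability IC50.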

| SMILES | activity change, negative = cytotoxicity |
| --- | --- |
| CC(C)NC(=O)Nc1cccc2c1O[C@H](CN(C)Cc1ccc(Cl)c(Cl)c1)[C@@H](C)CN([C@@H](C)CO)C2=O | 6.58% (inactive) |

same assay, conditions: ldlA[mSR-BI] CHO cells viability, CellTiter-Glo ATP, 24 h; at 30 µM (top of the series)

| SMILES | activity change, negative = cytotoxicity |
| --- | --- |
| C[C@@H]1CN([C@@H](C)CO)C(=O)Cc2cc(NC(=O)Nc3ccc(C(F)(F)F)cc3)ccc2O[C@@H]1CN(C)S(=O)(=O)c1ccc(Cl)cc1 | -40.4% (inactive) |

same assay, conditions: ldlA[mSR-BI] CHO cells viability, CellTiter-Glo ATP, 24 h; at 35 µM (top of the series)

| SMILES | activity change, negative = cytotoxicity |
| --- | --- |
| C[C@H](C(=O)NC1CCCC1)N(C(=O)Cn1nnc(-c2ccc3c(c2)OCO3)n1)C1CCCCC1 | -10.6% (inactive) |
| CCC(=O)N1CCc2cc(-c3csc(NC(=O)c4cccc(OC)c4)n3)ccc21 | 3.32% (inactive) |
| CCC(=O)N1CC(C)(C)c2cc(-c3csc(NC(=O)c4cc(OC)cc(OC)c4)n3)ccc21 | -3.5% (inactive) |
| CCC(=O)N1CCc2cc(-c3csc(NC(=O)c4ccc(Cl)s4)n3)ccc21 | -1.8% (inactive) |
| COc1ccc(-c2nnn(CC(=O)N(CC3CCCCC3)C(C)C(=O)NC3CCCC3)n2)cc1OC (stereo not given) | 3.32% (inactive) |
| COc1cc(OC)cc(C(=O)Nc2nc(-c3ccc4c(c3)CCN4C(=O)CN(C)C)cs2)c1 | -10.2% (inactive) |
| COc1ccc(-c2nnn(CC(=O)N(C3CCCCC3)C(C)C(=O)NC3CCCC3)n2)cc1OC (stereo not given) | 37.1% (inactive) |
| CC(C)(Sc1cc(C(C)(C)C)c(O)c(C(C)(C)C)c1)Sc1cc(C(C)(C)C)c(O)c(C(C)(C)C)c1 | -1.63% (inactive) |
| COc1ccc(-c2nnn(CC(=O)N(C3CCCCC3)C(C(=O)NC3CCCC3)C(C)C)n2)cc1OC (stereo not given) | -15.8% (inactive) |
| C[C@@H]1CN([C@H](C)CO)C(=O)c2cc(NC(=O)Cc3cn(C)c4ccccc34)ccc2O[C@H]1CN(C)S(=O)(=O)c1ccc(F)cc1 | -4.67% (inactive) |
| CC(=O)N1CCc2cc(-c3nc(NC(=O)c4cccc(OC(F)(F)F)c4)sc3C)ccc21 | 1.36% (inactive) |
| CCC(=O)N1CCc2cc(-c3csc(NC(=O)c4ccc(F)c(OC)c4)n3)ccc21 | -12.3% (inactive) |
| COc1cc(OC)cc(C(=O)Nc2nc(-c3ccc4c(c3)CCN4C(=O)OC(C)(C)C)cs2)c1 | 5.45% (inactive) |
| COCC(=O)N1CCc2cc(-c3csc(NC(=O)c4cc(OC)cc(OC)c4)n3)ccc21 | 4.05% (inactive) |
| CC(C(=O)NC1CCCC1)N(C(=O)Cn1nnc(-c2ccccc2)n1)C1CCCCC1 (stereo not given) | 4.27% (inactive) |
| COc1ccc(-c2cc(CC(=O)N(C3CCCCC3)C(C)C(=O)NC3CCCC3)no2)cc1OC (stereo not given) | 3.77% (inactive) |
| COc1ccc(-c2nnn(CC(=O)N(C3CCN(C)CC3)C(C)C(=O)NC3CCCC3)n2)cc1OC (stereo not given) | 9.25% (inactive) |
| CCC(=O)N1CCc2cc(-c3csc(NC(=O)c4cccc(C#N)c4)n3)ccc21 | -0.356% (inactive) |
| O=C(CN(C(=O)Cn1nnc(-c2ccc3c(c2)OCO3)n1)C1CCCCC1)NC1CCCC1 | -3.34% (inactive) |
| CCOC(=O)N1CCC(NC(=O)c2ccc3c(c2)N(Cc2ccc(F)cc2)CCS3)CC1 | -13.6% (inactive) |
| CCNC(=O)N1CCc2cc(-c3csc(NC(=O)c4cc(OC)cc(OC)c4)n3)ccc21 | -8.64% (inactive) |
| CCC(=O)N1CCc2cc(-c3csc(NC(=O)c4ccc5c(c4)OCO5)n3)ccc21 | 1.94% (inactive) |
| COc1ccc(-c2nnn(CC(=O)N(C3CCCC3)C(C)C(=O)NC3CCCC3)n2)cc1OC (stereo not given) | -0.791% (inactive) |
| C[C@@H]1CN([C@H](C)CO)C(=O)c2cc(NC(=O)Cc3cn(C)c4ccccc34)ccc2O[C@H]1CN(C)S(=O)(=O)c1ccc(Cl)cc1 | 4.93% (inactive) and -3.5% (inactive) and 6.65% (inactive) |
| CCC(=O)N1CCc2cc(-c3csc(NC(=O)c4ccco4)n3)ccc21 | -2.4% (inactive) |
| CC1CCC/C=C/C2CC(O)CC2C(O)/C=C\C(=O)O1 (stereo not given) | -9.81% (inactive) |

same assay, conditions: ldlA[mSR-BI] CHO cells viability, CellTiter-Glo ATP, 24 h; at 68 µM (top of the series)

| SMILES | activity change, negative = cytotoxicity |
| --- | --- |
| CCOc1ccc(NC(=O)CN2CCN(CC(=O)Nc3cc(OC)cc(OC)c3)CC2)cc1 | -0.275% (inactive) |

tested on: ldlA[mSR-BI] CHO cells viability, CellTiter-Glo ATP, 24 h; experiment: as above; settings: not given
Summary of the method: as §1

| SMILES | IC50 |
| --- | --- |
| CCOc1ccccc1/C=C/c1onc(C)c1S(=O)(=O)N1CCC(C(=O)NC(C)(C)C)CC1 | 33.8 µM |
| COc1c(NC(=O)C(=O)c2ccc(OCCN3CCOCC3)c3ccccc23)cc(C(C)(C)C)cc1NS(C)(=O)=O | 17.8 µM |
| C[C@H]1CN([C@@H](C)CO)C(=O)c2cccc(NC(=O)Nc3ccccc3)c2O[C@@H]1CN(C)Cc1ccc(Cl)c(Cl)c1 | 16.1 µM |
| Cc1ccc2oc(-c3cccc(NC(=O)c4cc(-n5cnnc5)ccc4Cl)c3)nc2c1 | 39.9 µM |
| CCCCCCC1CCC/C1=N\NC(N)=S (stereo not given) | 4.46 µM |
| CC(C(=O)NC1CCCC1)N(C(=O)Cn1nnc(-c2ccc(Cl)cc2)n1)C1CCCCC1 (stereo not given) | 53 µM |
